# Experimental data taken from the EternaBench riboswitch data.
# Test system: MS2 coat protein
# Assay: apparent Kd, MS2 coat protein; higher = weaker binding; RNA-MaP array; FMN 200 µM where present
# Summary of the method: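 The apparent Kd is the median of filtered binding-curve fits, one per cluster, to green signal normalised to red-channel RNA signal and control-cluster median Fmax. The clusters were on Illumina sequencing chips, and stalled E. coli RNA polymerase had transcribed the designs on them. Titration used SNAP-549-labelled MS2 coat protein from 0.7 or 1.5 nM, doubling to 3 µM, without and then with constant ligand, in 100 mM Tris-HCl pH 7.5, 80 mM KCl, 4 mM MgCl2, BSA, DTT, yeast tRNA and Tween-20.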
# [1] = designed as: OFF switch for flavin mononucleotide, no ligand
# [2] = ligand present: flavin mononucleotide, designed as: OFF switch for flavin mononucleotide
# [3] = designed as: ON switch for flavin mononucleotide, no ligand
# [4] = ligand present: flavin mononucleotide, designed as: ON switch for flavin mononucleotide
Sequence,apparent Kd [1] [nM],apparent Kd [2] [nM],apparent Kd [3] [nM],apparent Kd [4] [nM]
GAAUGUUGGCUAGGAUAUGCAUUUUGAGAGGUAGCAGAAGGAGCGCACAUGAGGAUCACCCAUGUUAGCAUUGGGCGUCUCUCA,5.76,16.3,,
GACAUUGGCAAGAAGGCAAACAUGAGGAUCACCCAUGUUCUGCAUGUAUAUUGAGGAUAUUGCCAAUGUAUGUGGAUCACCCAA,6.36,23.3,,
GACCUACAUGAGGAUCACCCAUGUCAGGAUAUUUAACCGAUGUCACCCAUCGGUCCUUAGAGAAGGGAUGUGGC,15,14.9,,
GACCUACAUGAGGAUCACCCAUGUGAGGAUAUAUUGUUAUUUUUAAUAUUUUUUAGUGGUAGAAGGCGCGUGAU,18.4,17.3,,
GACUACGAGGGAGGAUAUCCUCAUUAAAAUGGUGGAGAAGGCCCUCUACAUGAGGAUCACCCAUGUAUCGCUAUAGUCAGAAAU,,,10.8,6.53
GACUGACAUGAGGAUCACCCAUGUAUUCGAGCAUGAGGAUAUAUGACUCGUCAUCGGCGGAUAGAAGGCAUGGUUG,,,162,212
GACUGAUUGUAGAAGGUACUUAAUACUCAUGUAACAUGAGGAUCACCCAUGUAUCAACAAUAUUGUAAGGAUAUACAUAUCUCA,,,231,103
GACUGCCGAGGAUAUACAUGAGGAUCACCCAUGUGCUUCAGCAUUUUUUAAUGCAUGGGUAGAAGGCGGUAGUU,35.4,60.7,,
GACUUGCAGCUAGGAUAUGGGCGAUCACAUGAGGAUCACCCAUGUCAACAUCAAAACAAGAUUAACCAGAAGGAGCCGCGGGCU,,,17.3,63.9
GACUUGUCAGGAUAUCUUACAUUUGCAUCGUAGUUACCAUUGGAGAAGGGACAUGAGGAUCACCCAUGUUUGGU,35.2,34.9,,
GACUUUUCUGAGGAUAUUGCAUCAUACGAUUUAUAAGAAGGCAGAACAUGAGGAUCACCCAUGUGGGUUUUUAG,41.7,91.1,,
GAGAAGUCAGGAUAUGCAUGGCGGGACUUGCGUCGUGGCGUGCAGAAGGGACAUGAGGAUCACCCAUGUGGAGA,125,291,,
GAGCAGGAAGGAUAUACAUGAGGAUCACCCAUGUACCAUCAAGGCUUUGAUUUUCACGGUAGAAGGUCCCAAUA,40.3,51.4,,
GAGCGAAAGCUCAAUGUCGAUAGCAGAAGGACAUGAAAACAUGAAAUAACAUGAGGAUCACCCAUGUAGGAUAUGCUAUCGACU,17.9,279,,
GAGCGAAAGCUCAAUGUCGAUAGCAGAAGGGCAUGAAAACAUGAAAACACAUGAGGAUCACCCAUGUAGGAUAUGCUAUCGACU,10.6,17.6,,
GAGCGAGGGACAGGAUAUGCGGCGAAACUCUCCGCAGAAGGGUCGACAUGAGGAUCACCCAUGUCCUUACGCUCCAAGUAGAGG,,,132,397
GAGGAACAUGAGGAUCACCCAUGUGAGGAUAUGCAUAGCGAGGUAGUAGAAGUUGAAUGCAGAAGGUACACGGA,36,30.3,,
GAGGACUGUAAAUAAGUAGAAAUACAUGAGGAUCACCCAUGUAAGGAUAUCGUCAGGAAUACUGACGAGAAGGUACAUCAGUCC,14.5,18.1,,
GAGUAGUUGAAAGGAUAUGCAUUGUUAUAGAAUGCAGAAGGUUCUAACAUGAGGAUCACCCAUGUAGGACUAUUCCUGUGUAUC,,,12.1,9.82
GAGUUACAUGAGGAUCACCCAUGUUGUUUUGGAUAAGGAUAUAUGGUAGGAAGAGGAAUGAUAGAAGGUAUUAGGG,,,29.9,28.3
GAUAGAGAGCAGGAUAUCAUAGAAAUGUAUGAAUGAGAAGGGCUCACAUGAGGAUCACCCAUGUGGUCCUAGAU,25.8,236,,
GAUAUGUUAGGAUAUCGGAAAACGGCCCACUGGCACGGAAGCGAGAAGGGACAUGAGGAUCACCCAUGUGAAAG,48.1,31.4,,
GAUAUUUUUUGAGGAUAUUCAUACACUGUAUACGGAGAAGGCAAACAAUCAUGAGGACAUGAGGAUCACCCAUGUUGUGACCAU,,,19.5,13.5
GAUCAACAUGAGGAUCACCCAUGUGAGGAUAUGAUACUAUGUACUUCGGUACAUAGUAUCAGAAGGCAUGUGAA,78.1,111,,
GAUCCACAUGAGGAUCACCCAUGUCAGGAUAUGAUACUAUGUACUUCGGUACAUAGUAUCAGAAGGGACAGAUC,168,108,,
GAUCCACAUGAGGAUCACCCAUGUGAGGAUAUGAUACUAUGUACUUCGGUACAUAGUAUCAGAAGGCACAUUGA,114,65.9,,
GAUCCACAUGAGGAUCACCCAUGUGAGGAUAUGAUACUAUGUACUUCGGUACAUAGUAUCAGAAGGCACGGGUC,84.1,206,,
GAUCCACAUGAGGAUCACCCAUGUGAGGAUAUGUUGUUAGCUUUUUGCCGUAAGCCAUAUAGAAGGCACGGGUG,20.1,22.3,,

Sequence,apparent Kd [1] [nM],apparent Kd [2] [nM],apparent Kd [3] [nM],apparent Kd [4] [nM]
GAUCCGUCCUAGAAGGCCAUUCAACAUGAGGAUCACCCAUGUGCGAACUGGAGGAUAUAGGUGGGAUAGGCCUAGGGCCCGGUC,,,9.38,6.12
GAUCGACCUGAGAAGGCACAUGAGGAUCACCCAUGUUGAACCAUACAUGCCACAAAGUGGCAAUGUGAGGAUAUCAGGUCGAUC,6.54,12.1,,
GAUGAGGUAGGAUAUACGAUAAUAUAGGGUAGAUAUAUAACACAUGAGGAUCACCCAUGUAGAAGGACCAGUAC,38.6,61.1,,
GAUGGACAUGAGGAUCACCCAUGUAAGGAUAUUGAUUGUGGCUAUAAAUGGUUACGGUCGAGAAGGUACUCGUC,82.2,78.8,,
GAUUACAAGUAAGGAUAUGUAUAUGAAACAUAUACAGAAGGUACAUGAGGAUCACCCAUGUUCUUGCAGCGCGAAUAUGUAAUC,17.1,21.1,,
GAUUAUAAGUAAGGAUAUGUAUAUGAAACAUCUACAGAAGGUACAUGAGGAUCACCCAUGUUCUUGCAGCGUGACUAUGUAAUC,24,27.9,,
GAUUCACAUGAGGAUCACCCAUGUCGUUAUAUGGGAGGAUAUACGUGGACCGUAGUCCGCGUAGAAGGCCUAAUUG,,,378,81.2
GAUUGACAUGAGGAUCACCCAUGUGAGGAUAUCGGCCGGACCUUGUUAGCUUCCAUCGUGAGAAGGCACAUAGG,30.4,31.5,,
GAUUGAGAGCAGGAUAUCAUAGAAAUGUAUGAAUGAGAAGGGCUCACAUGAGGAUCACCCAUGUGGUCCUAGAU,27.2,171,,
GAUUUCGCAUGAGGAUAUGCUCCCGUUUCGGGAGCAGAAGGCAUGUCAUUAGACAUGAGGAUCACCCAUGUAGUUAAGAUUGAA,,,378,15.7
GAUUUGUGACAAUUACAUGAGGAUCACCCAUGUUGUAGUAUGCAGGAUAUGUGGUAUAUUAUUUAACAGAAGGGCAAUAAUUUU,,,98,46.4
GAUUUGUGAGGAUAUACAUGAGGAUCACCCAUGUGUGUCCAUACGCGUGAGUCUUCGUGUAGAAGGCGCGGGUC,15.5,15.9,,
GCAAAGCCUGACAUGAGGAUCACCCAUGUUAGAUUGUUAUGUCAGGAUAUUGUCUAGAAACUAGACAAGAAGGGAUGCUUUGCA,,,463,27.3
GCACAUUUGUAAGGAUAUACAACAUGAGGAUCACCCAUGUGUUGGAAUUUAGUAGAAGGUACAGACAUGAGUAUCACUUUUGUA,,,72.7,51.9
GCACGACAUGUAGGAUAUCGAGCGCCGAGCGCUCGAGAAGGACAUGAGGAUCACCCAUGUAUUCUGAGUGAGCGAGGUCGUGCA,45.7,393,,
GCACGAUCCUCAGGAUAUCACUGAAACAUGAGGAUCACCCAUGUGCGCAGAUGAGAAGGGAGGACUCCGUCUGACUAAAUGUUA,,,109,10.6
GCACGGCGUGUAGGAUAUGCAUAGCAUUGCUAUGCAGAAGGACAUGAGGAUCACCCAUGUAUGUAUUCCAUACAUUUCCCGUGC,6.42,7.31,,
GCACUGGAUGUAGGAUAUCAGGACGAUAAGUCCUGAGAAGGACAUGAGGAUCACCCAUGUGUUAAAACCAGUGCAUAUAAUAUA,13.8,20.6,,
GCACUUAAAAUUGAACCGUUUCGAACAUGAGGAUCACCCAUGUAGGAUAUGCUAAUAGUAUUGAAGCAGAAGGACAAUAAGUGC,6.17,5.99,,
GCACUUAAGUUAGGAUAUGGAUCGGAAAACGAUCCAGAAGGAAUAUGGGAACAUGAGGAUCACCCAUGUUCCACAGACAAGUGC,,,47.5,24.4
GCACUUACGUUAGGAUAUGGAUCGGAAAACGAUCCAGAAGGAAUAUGGGAACAUGAGGAUCACCCAUGUUCCGCAGACAAGUGC,,,96.5,39
GCACUUUUAUUUUAACCGUUUCGAACAUGAGGAUCACCCAUGUAGGAUAUGCUAAAAGUUGUGAUGCAGAAGGACAUUAAGUGC,7.15,7.29,,
GCAGAUCACGUGAGGAUAUCGUCUACCUCGGUAGUCGAGAAGGCACAUGAGGAUCACCCAUGUGAGUGUUCUGC,20.1,19.5,,
GCAGCAAUCUUUAACAUGAGGAUCACCCAUGUCGAGAGAUAUGAGGAUAUGCAUCUGAAGAAGAUGCAGAAGGCAUUGUGCUGC,,,6.26,5
GCAGCAUAAAUUAUACAUGAGGAUCACCCAUGUUACAUGUGUAAGGAUAUUGAGGUUAUUAUUGGCAAGAAGGUACAAUGCUGC,,,15.2,8.57
GCAGCGCAUGUAGGAUAUCGGUCAGUUUCUGAUCGAGAAGGACAUGAGGAUCACCCAUGUAAAUUACCGACUUUGUCGGGCUGC,10.2,39.2,,
GCAGCGUAUGUAGGAUAUCGGUCAGAUUCUGAUCGAGAAGGACAUGAGGAUCACCCAUGUAAAUUACCGACUUUGUCGGGCUGC,6.73,8.18,,
